Experimental data: ChEMBL document CHEMBL1821560, “Inhibitors of androgen receptor activation function-2 (AF2) site identified through virtual screening” (J Med Chem, 2011)
pIC50: −log10 of the molar value. Calls of active or inactive are those of the source. The rule behind the calls is not given here.

Key:
[1] = molecular target: T1, Androgen receptor (Homo sapiens) (UniProt P10275); assay: (§1) Displacement of SRC2-3 peptide from human AR ligand binding site expressed in Escherichia coli BL21 by AF2 FP assay
T1 sequence (whole entry): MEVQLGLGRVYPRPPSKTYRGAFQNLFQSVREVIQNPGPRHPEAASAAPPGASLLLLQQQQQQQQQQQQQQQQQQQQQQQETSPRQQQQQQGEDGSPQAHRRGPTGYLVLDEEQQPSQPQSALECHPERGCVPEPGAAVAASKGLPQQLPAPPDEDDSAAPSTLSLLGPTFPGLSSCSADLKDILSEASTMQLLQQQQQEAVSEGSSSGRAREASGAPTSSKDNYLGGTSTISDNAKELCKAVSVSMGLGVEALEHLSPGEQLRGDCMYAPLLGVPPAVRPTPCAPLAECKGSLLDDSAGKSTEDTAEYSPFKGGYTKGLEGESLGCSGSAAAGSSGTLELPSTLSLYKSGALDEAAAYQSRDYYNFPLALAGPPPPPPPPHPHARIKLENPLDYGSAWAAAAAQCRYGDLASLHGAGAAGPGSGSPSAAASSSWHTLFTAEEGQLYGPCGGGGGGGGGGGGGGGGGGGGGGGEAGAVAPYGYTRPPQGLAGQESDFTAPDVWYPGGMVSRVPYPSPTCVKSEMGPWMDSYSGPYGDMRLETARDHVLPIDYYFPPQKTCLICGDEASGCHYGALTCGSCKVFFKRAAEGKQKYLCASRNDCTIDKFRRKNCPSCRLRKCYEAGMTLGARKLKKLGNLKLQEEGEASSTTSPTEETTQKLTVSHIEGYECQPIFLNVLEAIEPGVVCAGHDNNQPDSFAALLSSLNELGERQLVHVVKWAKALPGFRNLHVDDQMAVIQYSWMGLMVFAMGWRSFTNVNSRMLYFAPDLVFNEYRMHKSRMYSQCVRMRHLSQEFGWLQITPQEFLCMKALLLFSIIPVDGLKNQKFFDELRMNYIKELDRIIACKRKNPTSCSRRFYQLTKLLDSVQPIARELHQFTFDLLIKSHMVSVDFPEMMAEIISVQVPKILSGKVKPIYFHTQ
Procedure, shortened: (§2)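 Purified AR LBD (2 μM) with FITC-SRC2-3 peptide (5 nM), compound 0–200 μM, in 25 mM HEPES pH 7.5, 50 mM NaCl, 0.01% NP-40, 2 μM DHT; 2 h incubation, FP read at ex 485/em 530 nm. Triplicate, means ± SD; IC50 by nonlinear four-parameter fit, Ki via Kenakin equation.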

Androgen receptor [2] = molecular target: T2, Androgen receptor (Homo sapiens, UniProt P10275); assay: as §1; procedure, shortened: as §2
T2 sequence (P10275 whole entry): T1 sequence (whole entry)

[3] = molecular target: T1, Androgen receptor (Homo sapiens); assay: (§3) Inhibition of human AR AF2 site expressed in human LNCap cells coexpressing eGFP -ARR2PB assessed as inhibition of transcriptional activity; type: cell-based
Procedure, shortened: (§4)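 LNCaP cells stably carrying eGFP under androgen-responsive ARR2PB promoter, kept 5 days in phenol-red-free RPMI 1640 with 5% CSS, then plated at 35 000 cells/well with 0.1 nM R1881 plus compound 0–100 μM; after 3 days eGFP fluorescence read (ex 485, em 535 nm).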

Androgen receptor [4] = molecular target: T2, Androgen receptor; assay: as §3; type: cell-based; procedure, shortened: as §4
LNCaP = assay: Cytotoxicity against human LNCAP cells at 50 uM assessed as cell viability after 72 hrs by MTS assay; type: functional
Procedure, shortened: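 LN-ARR2PBeGFP LNCaP cells exposed to compound for 72 h, then MTS reagent added and incubated 2 h at 37 °C in 5% CO2; absorbance read-out of proliferation/viability.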

[5] = molecular target: T3, Androgen receptor (Rattus norvegicus) (UniProt P15207); assay: Displacement of androgen from His-GST tagged rat AR hormone binding site at 10 uM assessed as decrease in fluorescence polarization
T3 sequence (whole entry): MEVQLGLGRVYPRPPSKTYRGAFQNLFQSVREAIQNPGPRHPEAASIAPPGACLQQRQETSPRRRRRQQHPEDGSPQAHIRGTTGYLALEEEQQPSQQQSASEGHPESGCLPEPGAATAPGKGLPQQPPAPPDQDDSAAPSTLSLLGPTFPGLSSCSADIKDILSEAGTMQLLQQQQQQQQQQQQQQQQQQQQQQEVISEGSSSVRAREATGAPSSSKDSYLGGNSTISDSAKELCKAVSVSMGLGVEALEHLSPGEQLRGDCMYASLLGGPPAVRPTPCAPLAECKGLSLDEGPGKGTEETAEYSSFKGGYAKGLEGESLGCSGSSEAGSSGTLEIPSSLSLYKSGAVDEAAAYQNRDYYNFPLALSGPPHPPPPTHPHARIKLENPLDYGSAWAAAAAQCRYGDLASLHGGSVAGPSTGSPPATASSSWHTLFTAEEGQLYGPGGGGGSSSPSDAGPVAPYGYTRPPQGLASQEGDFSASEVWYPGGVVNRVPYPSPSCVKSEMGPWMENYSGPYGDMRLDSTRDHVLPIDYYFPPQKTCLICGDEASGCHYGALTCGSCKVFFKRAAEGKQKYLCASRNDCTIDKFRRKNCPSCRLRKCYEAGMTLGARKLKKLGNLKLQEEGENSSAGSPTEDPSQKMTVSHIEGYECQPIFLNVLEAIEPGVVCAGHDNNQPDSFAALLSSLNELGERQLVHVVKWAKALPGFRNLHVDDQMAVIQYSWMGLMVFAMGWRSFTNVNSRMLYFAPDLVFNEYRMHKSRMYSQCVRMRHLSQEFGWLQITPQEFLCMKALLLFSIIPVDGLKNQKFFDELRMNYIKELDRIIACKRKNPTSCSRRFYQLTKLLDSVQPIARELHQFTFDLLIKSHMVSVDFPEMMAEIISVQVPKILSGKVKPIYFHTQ
Procedure, shortened: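 Hormone-site competition run with Polar Screen Androgen Receptor Competitor Green kit per manufacturer's protocol; compounds tested at 10 μM.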

inhibition [1]	pIC50 (Androgen receptor [2])	inhibition [3]	pIC50 (Androgen receptor [4])	inhibition [5]	SMILES	viability at 50 µM (LNCaP)
Dose-dependent effect	4.51	Dose-dependent effect	4.73	inactive	Oc1ccc(C2Nc3cccc4cccc(c34)N2)cc1O	121%
Dose-dependent effect	5.09	Dose-dependent effect	4.46	inactive	COc1ccc(C2Nc3cccc4cccc(c34)N2)cc1O	145%
–	4.48	–	5.34	inactive	COc1cc(C2Nc3cccc4cccc(c34)N2)ccc1O	129%
Dose-dependent effect	4.59	Dose-dependent effect	4.48	inactive	CC1=NN(c2ccccc2)C(=O)/C1=N\Nc1ccc(C(=O)O)c(O)c1	50.9%
–	4.50	–	4.95	inactive	CCOc1cc(C2Nc3cccc4cccc(c34)N2)ccc1O	122%
–	4.51	–	5.23	inactive	Oc1ccc(C2Nc3cccc4cccc(c34)N2)cc1	106%
